Screens: PubChem BioAssay, several laboratories
ROMK primary – modulates human ROMK potassium channel activity; 130,000 tested, 2% active; AID 1918; P48048; B-score at 10 µM; Tet-inducible ROMK, thallium flux fluorescence; actives lie on both sides;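 active = signal ratio slope over the read window, or its plate-corrected B-score, at least 3 SD from the plate mean, either direction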;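 note: B-score of the F/F0 ratio slope over 7 to 12 s after thallium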
ABCG2 block – inhibitors of human ABCG2 transporter, ABCB1 counter-screen. Q9UNQ0. IgMXP3 cells, JC-1 efflux, flow cytometry. inhibition, % at 6.6 µM. 190,000 tested, 0.1% active;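 active = inhibition above 80%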;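 note: 0% = DMSO and 100% = nicardipine control wells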
Target sequence (Q9UNQ0 whole entry, looked up): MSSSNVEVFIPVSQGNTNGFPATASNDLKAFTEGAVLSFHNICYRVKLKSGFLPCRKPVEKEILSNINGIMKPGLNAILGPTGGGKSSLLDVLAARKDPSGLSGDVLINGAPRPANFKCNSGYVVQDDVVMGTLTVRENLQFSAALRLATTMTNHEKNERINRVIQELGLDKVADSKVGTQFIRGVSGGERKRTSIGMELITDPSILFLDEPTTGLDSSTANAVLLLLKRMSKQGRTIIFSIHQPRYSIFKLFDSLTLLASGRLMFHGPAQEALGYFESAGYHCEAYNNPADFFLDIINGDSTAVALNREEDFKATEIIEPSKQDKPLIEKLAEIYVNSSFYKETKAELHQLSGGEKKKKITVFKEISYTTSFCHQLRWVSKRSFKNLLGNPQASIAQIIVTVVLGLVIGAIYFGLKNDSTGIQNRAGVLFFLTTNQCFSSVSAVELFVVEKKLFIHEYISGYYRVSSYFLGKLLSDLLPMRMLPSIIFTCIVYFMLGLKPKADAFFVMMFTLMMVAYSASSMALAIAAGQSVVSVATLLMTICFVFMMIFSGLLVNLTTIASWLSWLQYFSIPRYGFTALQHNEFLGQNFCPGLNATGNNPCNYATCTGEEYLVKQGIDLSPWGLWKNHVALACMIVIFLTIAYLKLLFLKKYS
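Read-out basis: Efflux inhibition in percent versus controls | Test system: ABCG2 IgMXP3 and barcoded ABCB1 CCRF-Adr cell mix | Quantity: 3 million cells/mL in well | Schedule: 10 min at 25 °C | Control set: Nicardipine as high control, DMSO as low control | Reagent: JC-1 as fluorescent efflux pump substrate | Signal: Flow cytometry of retained JC-1 fluorescence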
sdo1 growth – compounds rescuing growth of sdo1-depleted yeast, bone marrow failure model. S. cerevisiae sdo1-depleted JHY4D growth rescue, OD600 30 h; stronger effect = higher value; pdr5 snq2 efflux-pump mutant strain. z-score at 10 µM. 140,000 tested, 0.21% active. AID 817;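 active = z-score above 3 at both the 24 hr and the 30 hr optical density reads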;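 note: z-score against mean and SD of all compound wells on the same plate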
Ins promoter up – MIN6 insulin promoter up-regulation | MIN6 insulin promoter-GFP reporter, high-content imaging; stronger effect = higher value | z-score at 5 µM | 190,000 tested, 0.3% active | AID 1625;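 active = z-score above 3 at 5 µM with at least 500 cells counted in the well; inconclusive = wells under 500 cells, flagged as cytotoxic or low count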
ABCB1 inh – human ABCB1 inhibition, ABCG2 as counter-screen; inhibition, % at 6.6 µM; P08183; CCRF-Adr cells, JC-1 efflux, flow cytometry; 190,000 tested, 0.067% active; in the data active = inhibition above about 40%;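 note: 0% = vehicle and 100% = reference inhibitor; higher value means more JC-1 retained so stronger ABCB1 efflux block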
Autophagy mod – modulators of autophagy; MEF GFP-LC3 puncta imaging; test concentration mostly 10 µM; calls only at 10 µM (by protocol); 190,000 tested, 0.98% active; AID 463193;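 active = percentage of spot-positive cells more than 3 SD above its plate mean, without a fluorescence outlier flag or 80% toxicity; inconclusive = no clear call, values can overlap the other calls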;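 note: spot-positive cell cutoff set from DMSO-treated cells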
ROMK retest – confirmation of human ROMK potassium channel modulators; shares compounds with ROMK primary; ROMK thallium flux, fluorescence ratio; stronger effect = lower value; normalized thallium flux (F/F0 slope) at 10 µM; 3,000 tested, 54% active; AID 1917;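 active = Flux at 10 µM at least 3 SD below or above vehicle control mean in one or both replicates; inconclusive = no clear call, values can overlap the other calls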
Numbers without * were called inactive; i = inactive; u = inconclusive; x = no result shown. Compounds with a hit are over-represented: about 2.3% of the library has one in this group of screens.

SMILES | ROMK primary | ABCG2 block | sdo1 growth | Ins promoter up | ABCB1 inh | Autophagy mod | ROMK retest
O=C1NC(=O)C(=Cc2cn(CCOc3ccc4c(c3)OCO4)c3ccccc23)C(=O)N1 | -5.61* | 10.3 | -0.43 | 2.49 | 0.0 | i | u
Cc1cc([N+](=O)[O-])c2ccccc2[n+]1[O-] | x | x | x | -6.12 | x | x | x
Cn1c(O)c(/C=C/C=Nc2ccccc2)c(=O)n(C)c1=O | x | 65.7 | 0.83 | -0.23 | -0.1 | i | 0.0513*
CC(=O)N1CCC(N2CCCC(C(=O)c3cccc(Cl)c3)C2)CC1 (stereo not given) | 0.454 | 1.7 | x | -0.53 | 0.5 | i | x
Fc1ccccc1CCNCc1cccc2ccccc12 | -3.61* | 17.5 | -0.02 | 0.37 | 3.5 | i | 0.0567*
CCN(CC)P(=O)(c1nccn1C)N(CC)CC | -1.35 | 2.9 | x | -0.43 | 3.0 | i | x
O=c1c2ccccc2[nH]c(=S)n1-c1ccc2c(c1)OCCO2 | 0.0443 | x | x | -0.77 | x | x | x
O=C1/C(=C\c2ccccc2)C2OCC=C3CN4CCC56c7ccccc7N1C5C2C3CC46 (stereo not given) | x | x | x | -0.13 | x | x | x
Nc1c([N+](=O)[O-])cc(F)c(N2CCNCC2)c1Br | -3.57* | -0.2 | 0.9 | u | -0.3 | i | 0.0553*
O=C1NC(=O)N(c2ccccc2)C(=O)/C1=C/C=C/c1ccco1 | -9.61* | x | x | -0.08 | x | x | 0.0461*
O=C1N(c2cccc(Cl)c2)C(c2cccnc2)N2CCCN12 (stereo not given) | -0.0684 | 0.3 | x | -0.51 | -0.1 | i | x
Cn1cc(NC(=O)CCl)cn1 | 0.28 | 0.8 | x | 1.04 | 0.1 | i | x
CCCCC(=O)N/N=C/c1c(O)n(CC)c(=S)[nH]c1=O | 1.88* | -2.2 | 0.64 | -0.04 | -0.4 | i | 0.0767
CN1C(=O)C(=Cc2ccccc2OCc2ccc(Cl)cc2)C(=O)N(C)C1=O | x | -7.7 | -2.04 | 0.4 | -1.0 | i | x
COc1c(C)cc(C(=O)C2CCCN(Cc3ccccn3)C2)cc1C (stereo not given) | -0.634 | 8.4 | x | -0.39 | -1.5 | i | x
Nc1ccccc1-[n+]1c(-c2ccccc2)cc(-c2ccccc2)cc1-c1ccccc1 | x | x | x | -2.62 | x | x | 0.0618*
Cc1ccc(N2C(=O)NC(=O)/C(=C\C=C\c3ccco3)C2=O)cc1C | -8.65* | 1.1 | -0.2 | 0.03 | 4.0 | i | 0.0392*
O=C1NC(=O)C(=Cc2coc3ccc(O)cc3c2=O)C(=O)N1 | x | x | x | 0.3 | x | x | 0.0428*
CCNCCNc1ccc([N+](=O)[O-])c2cccnc12 | x | x | x | -0.36 | x | x | x
O=C1N(c2ccccc2)C(c2cccnc2)N2CCCN12 (stereo not given) | 2.46* | 0.1 | x | -0.11 | 0.1 | i | 0.0872
CCOC(=O)c1nc2ccccc2c(=O)n1-c1ccc(C)cc1C | x | 61.8 | -0.73 | -0.19 | 1.2 | i | x
CN(C)C(Cc1ccccc1)C(=O)c1ccccc1 (stereo not given) | x | 1.8 | -0.56 | 0.38 | 0.1 | i | 0.0814
CC(=O)OC1N=C(c2ccccc2Cl)c2cc(Br)ccc2N(C)C1=O (stereo not given) | x | x | x | 0.08 | x | x | x
CN(c1ccc(OCC(=O)N2CCN(C/C=C/c3ccccc3)CC2)cc1)S(=O)(=O)c1cccs1 | x | x | x | -1.46 | x | x | x
CCOc1cc(CNCCc2c[nH]c3ccccc23)cc(Cl)c1OC | -3.17* | -3.5 | x | -2.21 | -0.6 | i | 0.0611*
SMILES | ROMK primary | ABCG2 block | sdo1 growth | Ins promoter up | ABCB1 inh | Autophagy mod | ROMK retest
CN1c2ccccc2Oc2ccccc21 | x | -1.1 | -0.19 | 0.03 | -0.2 | i | x
C=CCN1C(=O)/C(=C\c2ccc(N3CCOCC3)o2)C(=O)NC1=S | -4.74* | 3.6 | -0.22 | 0.66 | 0.2 | i | 0.052*
Cc1nonc1OCCNCCNc1ccc([N+](=O)[O-])c2cccnc12 | -5.29* | 4.1 | 1.18 | 0.13 | 1.4 | i | 0.0532*
CN1CCN(c2cc(N3CCCCCC3)c(F)cc2[N+](=O)[O-])CC1 | -3.57* | 11.3 | -0.02 | -1.18 | 1.7 | i | 0.0529*
CCCCCn1c(=O)c(C(=O)Nc2nc(CC(=O)OCC)cs2)c(O)c2ccccc21 | -0.242 | -2.4 | x | -0.52 | 2.0 | i | x
Cc1cccc(-n2c(C)nc3ccccc3c2=O)n1 | 0.255 | 0.2 | 0.49 | 0.07 | -0.1 | i | x
CC(C)Cc1nc(N2CCNCC2)c(C#N)c2c1CCC2 | x | x | x | 0.11 | x | x | x
COCCCn1c(-c2ccc(OC)cc2)cc(C(=O)NC2CCCCCCC2)c1C | x | 19.6 | -0.25 | -0.28 | 4.5 | i | x
NC1=Nc2ccccc2Oc2ccccc21 | x | 0.0 | 0.19 | x | 0.0 | i | 0.0478*
CCOC(=O)c1cc2c(cn1)[nH]c1ccccc12 | x | 3.6 | -0.14 | x | 0.3 | i | u
CCc1nc(N2CCNCC2)c(C#N)c2c1CSC(C)(C)C2 | -3.72* | 1.9 | 0.02 | -0.92 | 0.7 | i | 0.0747
Cn1c(O)c(C=Nc2ccccc2-c2ccccc2)c(=O)n(C)c1=O | 0.175 | x | x | -0.14 | x | x | x
CCN1C(=O)C(=Cc2ccc(N3CCOCC3)o2)C(=O)N(CC)C1=S | x | x | x | 0.91 | x | x | 0.0545*
Cc1ccc(N2C(=O)NC(=O)/C(=C\C=C\c3ccco3)C2=O)cc1 | x | x | x | 0.18 | x | x | x
O=C1NC(=O)C(=Cc2ccc3c(c2)OCO3)C(=O)N1 | -0.534 | -1.4 | x | -0.34 | -0.5 | i | x
C#CCOc1cc(C2C3=C(COC3=O)Nc3cc4c(cc32)OCO4)ccc1OC (stereo not given) | 3.47* | 13.0 | x | -0.41 | 3.5 | i | 0.0862
CN1C(=O)C(=Cc2ccc(N3CCOCC3)o2)C(=O)N(C)C1=S | x | 1.0 | x | 0.09 | 0.6 | i | x
Cc1cccc(-n2c(=S)[nH]c3ccccc3c2=O)n1 | 2.5* | 0.4 | x | 0.47 | 0.4 | i | 0.0749
CN1CCC(C)(O)C2CCCCC21 (stereo not given) | -11.1* | 0.9 | x | 0.67 | 0.5 | i | 0.082
CN1C(=O)C(=Cc2ccccc2Oc2ccc(Cl)cc2)C(=O)N(C)C1=O | x | -1.5 | -0.2 | 0.61 | -0.6 | i | 0.0842
